Screening results (PubChem BioAssay)
This is a sample that favours compounds with a hit; in the whole collection about 0.27% have one here.
Bim-Bcl-2: disrupts Bim peptide binding to human Bcl-2 | inhibition, % at 10 µM | Bead-based flow cytometry, Bim peptide-Bcl-2 binding | 0.06% of 190,000 active | P10415; in the data active means inhibition above about 40%;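 further: 0% = no compound wells with probe peptide and 100% = reference peptide inhibitor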
Target sequence (P10415 whole entry, looked up): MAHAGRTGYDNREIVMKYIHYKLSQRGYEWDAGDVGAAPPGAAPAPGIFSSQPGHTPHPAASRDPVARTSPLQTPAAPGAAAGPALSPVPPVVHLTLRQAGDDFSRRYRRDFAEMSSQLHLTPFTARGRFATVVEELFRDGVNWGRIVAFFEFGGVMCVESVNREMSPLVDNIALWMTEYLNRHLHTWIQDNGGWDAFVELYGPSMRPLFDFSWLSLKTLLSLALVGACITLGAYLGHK
Bim-Bcl-B: disrupts Bim peptide binding to human Bcl-B; bead-based flow cytometry; Q9HD36; 0.073% of 190,000 active; inhibition, % at 10 µM;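 further: 0% = tracer peptide without compound and 100% = reference inhibitor peptide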
Bcl-XL Bim block: human Bim-Bcl-XL interaction inhibition | Bim peptide-Bcl-XL binding, bead flow cytometry, fluorescence | Q07817 | AID 1007 | 0.04% of 190,000 active | inhibition, % at 10 µM
Bfl-1 Bim block: inhibitors of Bim-Bfl-1 interaction, human | Q16548 | Bead-based flow cytometry, Bim-Bfl-1 binding inhibition | 0.12% of 190,000 active | inhibition, % at 10 µM;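 further: 0% = wells without compound plus tracer and 100% = blocker peptide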
Target sequence (Q16548 whole entry, looked up): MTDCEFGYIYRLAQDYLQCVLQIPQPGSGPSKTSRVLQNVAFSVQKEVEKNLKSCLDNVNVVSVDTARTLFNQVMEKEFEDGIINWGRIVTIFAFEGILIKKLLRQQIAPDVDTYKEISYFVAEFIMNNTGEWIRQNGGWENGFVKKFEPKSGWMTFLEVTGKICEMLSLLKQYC
Bcl-W Bim block: human Bim-Bcl-W interaction inhibition; Q92843; bead-based flow cytometry, Bim peptide-Bcl-W binding; inhibition, % at 10 µM; 0.02% of 190,000 active;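 further: 0% = bound tracer without compound and 100% = peptide blocker; higher means less fluorescent Bim peptide bound to Bcl-W beads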
Mdm2 ligase inh: blocks human Mdm2 ubiquitin ligase activity. Q00987. cell-based MDM2 ubiquitination luciferase reporter, 2 h; 0 = plate control, 100 = twice control, blank-subtracted. AID 1230. signal enhancement, % at 5 µM. 0.11% of 210,000 active;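 active means signal enhancement of 30% or more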;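 further: luminescence tracks abundance of the self-degrading MDM2-luciferase fusion protein; higher signal means inhibition of MDM2 E3 ligase activity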
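Assay system: mammalian cells stably expressing self-ubiquitinating, self-degrading MDM2 E3–luciferase fusion. Quantity: 2000 cells in each well. Medium: DMEM culture medium. Compound dosing: single-point 5 µM. Timing: cell settling 4 h, compound treatment 2 h, both 37 °C. Technique: luciferase luminescence. Read-out basis: percent signal gain over controls, blank-subtracted. Benchmarks: plate controls and plate blanks.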
* = called active by the depositor; . = not tested or not shown. Unless noted, no stated cut-off is given here; in the data, active means inhibition above about 40%.

SMILES	Bim-Bcl-2	Bim-Bcl-B	Bcl-XL Bim block	Bfl-1 Bim block	Bcl-W Bim block	Mdm2 ligase inh
Cc1ccn(-c2cc(O)c(-n3ccc(C)n3)cc2O)n1	0	-5	1	5	0	-16
CCc1cccc(CC)c1NC(=S)N1CCn2cccc2C1c1cccnc1 (configuration not stated)	21	49*	27	25	20	-10
O=[N+]([O-])c1ccc(-c2cnc(SC(c3ccccc3)c3ccccc3)[nH]2)cc1	-8	-12	-5	-10	-5	-8
CC(C)n1c(=O)[nH][nH]c1=S	.	.	.	.	.	-13
O=C1CCN(Cc2ccccc2)S(=O)(=O)c2ccccc21	.	.	.	.	.	40*
CC(=O)c1ccc(NC(=O)c2ccc3nc(-c4ccco4)c(-c4ccco4)nc3c2)cc1	25	5	2	51*	23	-14
O=C(NCCO)Nc1ccc2nc(-c3ccco3)c(-c3ccco3)nc2c1	29	8	13	43*	19	-18
COc1ccc(CNC(=S)Nc2ccc(OC)cc2)cc1	-5	-6	-7	-16	-6	2
Cn1nnnc1SCC(=O)NC1CCCc2ccccc21 (configuration not stated)	-2	-2	0	-3	0	-10
CCOC(=O)c1ccc(NC(=O)CSCc2ccco2)cc1	-9	-12	-4	-8	-2	-7
COc1ccc(S(=O)(=O)N2C(=O)/C(=C3\SC(N)=NC3=O)c3ccccc32)cc1	.	.	.	.	.	-9
COc1cc(C(C(=O)Nc2c(C)cccc2C)N(C)C(=O)c2ccc(-n3cnnn3)cc2)ccc1O (configuration not stated)	.	.	.	.	.	-18
C/C(N)=C(/C#N)C(=O)COC(=O)CCCNC(=O)c1ccc(Cl)cc1	-5	-9	-4	-5	-6	-3
C=C1CCN(Cc2ccccc2)S(=O)(=O)c2ccccc21	.	.	.	.	.	-9
Cc1ccc(-c2c3c([nH]c(=S)c2C#N)CCCC3)o1	11	-5	5	41*	20	.
CCCC(=O)N=c1sc2c(OC)ccc(OC)c2n1C	.	.	.	.	.	-8
CCCN(CCC)CCNc1c(NC2CCN(C(=O)OCC)CC2)c(=O)c1=O	-5	-6	-2	-8	1	48*
O=C(N1CCCC1)C(F)(F)Oc1ccc(F)cc1	-1	-1	2	-5	0	-8
COC(=O)/C=C1/S/C(=N/NC(=O)c2ccc(Cl)cc2Cl)NC1=O	.	.	.	.	.	1
O=C(CN1CCN(c2ncccn2)CC1)N1CCCC1	-6	-7	-8	-10	-4	-2
C/C(CC(=O)Nc1cccc(Cl)c1Cl)=N\NC(=O)c1ccccc1N	2	-2	-1	0	0	-2
CCOC(=O)Cn1nc(C(F)F)c(Br)c1C	0	-4	-1	-2	2	18
O=C(O)CC1S/C(=N/N=C/C=C/c2ccccc2[N+](=O)[O-])NC1=O (configuration not stated)	34	28	50*	46*	34	-8
CC(C)c1ccc(S(=O)(=O)/N=C2/C=CC(=O)c3ccccc32)cc1	6	-16	1	42*	9	.
O=C(c1cn(-c2ccccc2)nc1-c1cccs1)N1CCN(c2ccccc2)CC1	-5	-6	-8	-16	2	3
SMILES	Bim-Bcl-2	Bim-Bcl-B	Bcl-XL Bim block	Bfl-1 Bim block	Bcl-W Bim block	Mdm2 ligase inh
CC(C)CC(=O)OCc1cn(-c2ccccc2)nn1	83*	80*	10	58*	1	-4
CCOc1cc(/C=N/Nc2nn3cnnc3c3ccccc23)ccc1O	.	.	.	.	.	-30
Cc1ccc(/C=C/C2=Cc3c(sc(NC(=O)CSc4n[nH]c(N)n4)c3C#N)C(C)(C)C2)o1	19	7	16	47*	26	-3
O=C(c1cn(-c2ccccc2)nc1-c1cccs1)N1CCOCC1	-5	-2	-5	-3	-4	33*
Cc1ccc(OC(=O)c2ccc3snnc3c2)cc1	81*	81*	14	62*	11	10
COc1ccc(-c2nc(NC(=O)Cn3cnnn3)sc2C)cc1	2	-3	-2	-2	0	-5
CC(=O)NC1C(=O)N=C(SCc2ccccc2)NC1=O (configuration not stated)	2	0	0	-5	3	-9
Cc1ccc(/C=N/N2CCN(C3c4ccccc4-c4ccccc43)CC2)o1	.	.	.	.	.	-9
CN1C(=O)/C(=C/c2ccc(-c3ccccc3[N+](=O)[O-])o2)SC1=Nc1ccc(Cl)c(C(=O)O)c1	34	44*	64*	33	44*	-9
CC(C)=C1C(=O)NN(c2ccc(C)c(Cl)c2)C1=O	36	56*	50*	43*	48*	.
Cc1ccc(C)c(NC(=O)C(Sc2nnc(-c3cccs3)o2)c2ccccc2)c1 (configuration not stated)	0	-2	-6	-2	-1	50*
CCOC(=O)CSC1=NC(=O)/C(=C\c2ccc(OC(C)=O)cc2)S1	12	6	2	58*	9	-5
CSc1ccccc1NC(=O)CSc1n[nH]c(C)c1[N+](=O)[O-]	-2	-11	-1	-2	0	-6
CC(=O)Cc1nsc(Nc2ccc(C)cc2)n1	-5	-4	-1	-4	-2	38*
Cn1c(=O)[nH]c(=O)c2c1nc(Br)n2CCCc1ccccc1	-8	-3	-4	-6	-4	30*
COc1ccc2[nH]c3c(N4CC(C)OC(C)C4)ncnc3c2c1 (configuration not stated)	-4	-4	-1	-11	0	35*
Cc1csc(SCC(=O)Nc2ccccc2[N+](=O)[O-])n1	-1	-3	-2	-4	-2	-5
CCC(=O)OCCNc1cc(Sc2nc3ccccc3[nH]2)c2nonc2c1[N+](=O)[O-]	4	-5	0	35	8	-23
CC(C)CN1C(=O)/C(=C/c2ccco2)NC1=S	11	-23	3	47*	6	3
CC(C)CN1C(=O)/C(=C/c2cccs2)NC1=S	-17	-41	-19	-19	-18	.
Cc1ccc(S(=O)(=O)N2CCCCC2)cc1NC(=O)COC(=O)c1ccccc1F	78*	74*	11	48*	8	-10
Cc1sc(NC(=O)Cn2cnnn2)nc1-c1ccc(Cl)cc1	84*	67*	20	53*	7	-23
O=C(NCCC1CC1(Cl)Cl)Nc1ccccc1 (configuration not stated)	.	.	.	.	.	-4
Cc1ccc(-n2c(C)cc(C=C3C(=O)CC(C)(C)CC3=O)c2C)cc1	-4	-5	-6	0	-2	57*
